Experiments:
[1] = target: Sigma non-opioid intracellular receptor 1 (Cavia porcellus, UniProt Q60492); experiment: Displacement of [3H]-(+)-pentazocine from sigma 1 receptor in guinea pig brain membranes after 2 hrs by scintillation counting; type: cell membranes, Membrane
[2] = Displacement of [3H]di-o-tolylgluanidine from sigma 2 receptor in rat liver membranes after 2 hrs by scintillation counting; type: cell membranes, Membrane
Summary of the method: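 Rat liver membranes (sucrose homogenate; pellet held 30 min at room temperature in 50 mM TRIS pH 8.0; 100 µg protein) incubated with 3 nM [3H]DTG and test compound at 10^-10 to 10^-5 M, at room temperature for 120 min. […] Nonspecific binding with 10 µM DTG. Filtration, then scintillation counting. Duplicates. Ki by Cheng-Prusoff from IC50, mean ± SEM, n = 3.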

[3] = Selectivity ratio of Ki for sigma 2 receptor in rat liver membranes to Ki for sigma 1 receptor in guinea pig brain membranes; type: cell membranes
[4] = Displacement of [3H]di-o-tolylgluanidine from sigma 2 receptor in rat liver membranes at 1 uM after 2 hrs by scintillation counting; conditions: Membrane
[5] = target: Sigma non-opioid intracellular receptor 1 (Cavia porcellus) (UniProt Q60492); experiment: Displacement of [3H]-(+)-pentazocine from sigma 1 receptor in guinea pig brain membranes at 1 uM after 2 hrs by scintillation counting; type: cell membranes; conditions: Membrane
Summary of the method: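 Guinea pig brain membranes (about 100 µg protein) incubated with 2 nM [3H]-(+)-pentazocine and 1 µM test compound in 50 mM TRIS pH 7.4 at 37 °C for 120 min. Filtered, then counted by scintillation. […] Result given as % inhibition of radioligand binding.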

Mus musculus = species: Mus musculus; experiment: Analgesic activity in mouse by acetic acid writhing test; type: functional

Sigma non-opioid intracellular receptor 1, sequence (Q60492 whole entry): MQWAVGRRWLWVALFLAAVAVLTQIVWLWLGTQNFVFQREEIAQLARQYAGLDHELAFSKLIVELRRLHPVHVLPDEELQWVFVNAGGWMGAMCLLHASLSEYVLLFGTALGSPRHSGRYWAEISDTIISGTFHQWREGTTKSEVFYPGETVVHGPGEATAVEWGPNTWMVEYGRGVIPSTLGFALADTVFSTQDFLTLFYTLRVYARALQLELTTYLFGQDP
Sigma non-opioid intracellular receptor 1 (Cavia porcellus), sequence (Q60492 whole entry): as above

SMILES	Ki [1] [µM]	Ki [2] [µM]	Ratio Ki [3]	inhibition [4] [%]	inhibition [5] [%]	ED50 (Mus musculus) [mg/kg]
CCCCCCCCN1CCC2(CC1)OC(CCO)Cc1ccccc12 (racemic)	0.026	0.234	9	–	–	–
OCCC1Cc2ccccc2C2(CCN(CCCc3ccccc3)CC2)O1 (racemic)	0.02	0.617	30	–	–	–
CCN1CCC2(CC1)OC(CCO)Cc1ccccc12 (racemic)	–	–	–	0	0	–
OCCC1Cc2ccccc2C2(CCN(Cc3ccccc3)CC2)O1 (racemic)	0.02	–	–	0	–	–
CN1CCC2Cc3ccccc3C(C1)O2 (stereo not drawn)	–	–	–	–	–	20
Cc1ccccc1NC(=N)Nc1ccccc1C [DITOLYLGUANIDINE]	–	0.0202	–	–	–	–

More lines, main results first:

Ki [1] [µM]	Ki [2] [µM]	Ratio Ki [3]	inhibition [4] [%]	inhibition [5] [%]	SMILES	ED50 (Mus musculus) [mg/kg]
0.519	–	–	–	–	COC(=O)C[C@@H]1Cc2ccccc2[C@H](CCN2CCCCC2)O1 (racemic)	–
0.038	0.107	2.8	–	–	COC(=O)C[C@@H]1Cc2ccccc2[C@H](CCN2CCC(c3ccccc3)CC2)O1 (racemic)	–
0.51	–	–	7	–	COC(=O)C[C@@H]1Cc2ccccc2[C@H](CN2CCCCC2)O1 (racemic)	–
0.052	0.02	0.4	–	–	OCC[C@@H]1Cc2ccccc2[C@H](CCN2CCC(c3ccccc3)CC2)O1 (racemic)	–
0.06	–	–	13	–	CCCCN1CCC2(CC1)OC(CCO)Cc1ccccc12 (racemic)	–
0.673	0.785	1.2	–	–	COC(=O)C[C@@H]1Cc2ccccc2[C@H](CN2CCC(c3ccccc3)CC2)O1 (racemic)	–
0.039	0.61	15	–	–	COC(=O)CC1Cc2ccccc2C2(CCN(CCCc3ccccc3)CC2)O1 (racemic)	–
–	–	–	14	4	OCC[C@@H]1Cc2ccccc2[C@H](CCN2CCCCC2)O1 (racemic)	–
> 1	–	–	0	–	COC(=O)C[C@@H]1Cc2ccccc2[C@H](CCN2CCCC2)O1 (racemic)	–
